Values belong to the compound of their own block, whether it stands above or below them.
Tests used:
A549 = test: Cytotoxicity against human A549 cells after 48 hrs by sulforhodamine B assay; format: functional; details: A549, 48 h
How it was run: (§1)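 Cells were grown in RPMI 1640 with 10% FBS and 2 mM L-glutamine, seeded at densities set by doubling time, and left 24 h before drug. Exposure was 48 h continuous at 0.1, 1, 10 and 100 µM, triplicate wells. Cells were fixed in cold 10% TCA for 60 min at 4 °C and stained with SRB. Bound dye was eluted with 10 mM Tris and read at 540 nm (690 nm reference). GI50 was the concentration halving net protein increase versus control.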

[1] = Cytotoxicity against human AW13516 cells after 48 hrs by sulforhodamine B assay; format: functional; how it was run: as §1
[2] = Cytotoxicity against human AW8507 cells after 48 hrs by sulforhodamine B assay; format: functional; details: AW8507, 48 h; how it was run: as §1
PC-3 = test: Cytotoxicity against human PC3 cells after 48 hrs by sulforhodamine B assay; format: functional; details: PC-3, 48 h; how it was run: as §1
A2780 = test: Cytotoxicity against human A2780 cells after 48 hrs by sulforhodamine B assay; format: functional; details: A2780, 48 h; how it was run: as §1
DNA [3] = test: Binding affinity to calf thymus DNA at pH 7.0 at 20 uM after 18 hrs by thermal denaturation assay; format: nucleic-acid assay; details: Bos taurus
DNA [4] = test: Binding affinity to calf thymus DNA at pH 7.0 at 20 uM after 36 hrs by thermal denaturation assay; format: nucleic-acid assay; details: Bos taurus
ZR-75-1 = test: Cytotoxicity against human Zr-75-1 cells after 48 hrs by sulforhodamine B assay; format: functional; details: ZR-75-1, 48 h; how it was run: as §1
KB = test: Cytotoxicity against human KB cells after 48 hrs by sulforhodamine B assay; format: functional; how it was run: as §1
COLO 205 = test: Cytotoxicity against human Colo205 cells after 48 hrs by sulforhodamine B assay; format: functional; details: COLO 205, 48 h; how it was run: as §1
SiHa = test: Cytotoxicity against human SiHa cells after 48 hrs by sulforhodamine B assay; format: functional; how it was run: as §1
HOP-62 = test: Cytotoxicity against human HOP62 cells after 48 hrs by sulforhodamine B assay; format: functional; details: HOP-62, 48 h; how it was run: as §1
MCF7 = test: Cytotoxicity against human MCF7 cells after 48 hrs by sulforhodamine B assay; format: functional; details: MCF7, 48 h; how it was run: as §1

- ΔTm (DNA [3]): 0.6 °C
- ΔTm (DNA [4]): 0.7 °C
Structure (SMILES): COc1cc2c(cc1OCCCCSc1nnc3n1S(=O)(=O)c1ccccc1N3c1ccccc1)N=C[C@@H]1CCCN1C2=O
- GI50 (A549): 29700 nM
- GI50 [1]: 1980 nM
- GI50 [2]: 25800 nM
- GI50 (PC-3): 28.8 µM
- GI50 (A2780): 2270 nM

Structure (SMILES): COc1cc2c(cc1O)N=C[C@@H]1CCCN1C2=O
- ΔTm (DNA [3]): 0.7 °C
- ΔTm (DNA [4]): 0.7 °C

- ΔTm (DNA [3]): 2.4 °C
- ΔTm (DNA [4]): 2.6 °C
Structure (SMILES): COc1cc2c(cc1OCCCCCSc1nnc3n1S(=O)(=O)c1ccccc1N3C)N=C[C@@H]1CCCN1C2=O
- GI50 (A549): 2450 nM
- GI50 (ZR-75-1): 28.5 µM
- GI50 [1]: 1950 nM
- GI50 [2]: 220 nM
- GI50 (KB): 25600 nM
- GI50 (COLO 205): 2190 nM
- GI50 (SiHa): 27900 nM
- GI50 (PC-3): 25.5 µM
- GI50 (A2780): 1920 nM

- ΔTm (DNA [3]): 1.2 °C
- ΔTm (DNA [4]): 1.5 °C
Structure (SMILES): COc1cc2c(cc1OCCCSc1nnc3n1S(=O)(=O)c1ccccc1N3c1ccccc1)N=C[C@@H]1CCCN1C2=O
- GI50 (ZR-75-1): 26 µM
- GI50 (A2780): 30000 nM

Structure (SMILES): COc1cccc2c1C(=O)c1c(O)c3c(c(O)c1C2=O)C[C@@](O)(C(=O)CO)C[C@@H]3O[C@H]1C[C@H](N)[C@H](O)[C@H](C)O1 [DOXORUBICIN]
- GI50 (HOP-62): 140 nM
- GI50 (MCF7): 170 nM
- GI50 [1]: 100 nM
- GI50 [2]: 170 nM
- GI50 (KB): 1720 nM
- GI50 (COLO 205): 140 nM
- GI50 (SiHa): 180 nM
- GI50 (A2780): 160 nM

- ΔTm (DNA [3]): 1.5 °C
- ΔTm (DNA [4]): 1.7 °C
Structure (SMILES): COc1cc2c(cc1OCCCSc1nnc3n1S(=O)(=O)c1ccccc1N3C)N=C[C@@H]1CCCN1C2=O
- GI50 (A549): 2290 nM
- GI50 (HOP-62): 2130 nM
- GI50 (ZR-75-1): 2.19 µM
- GI50 (MCF7): 2060 nM
- GI50 [1]: 2240 nM
- GI50 [2]: 2240 nM
- GI50 (KB): 2380 nM
- GI50 (COLO 205): 1930 nM
- GI50 (SiHa): 2120 nM
- GI50 (PC-3): 2.15 µM
- GI50 (A2780): 1830 nM

- ΔTm (DNA [3]): 1.3 °C
- ΔTm (DNA [4]): 1.5 °C
Structure (SMILES): COc1cc2c(cc1OCCCCCSc1nnc3n1S(=O)(=O)c1ccccc1N3c1ccccc1)N=C[C@@H]1CCCN1C2=O
- GI50 (A549): 30300 nM
- GI50 (HOP-62): 2350 nM
- GI50 (ZR-75-1): 24 µM
- GI50 [1]: 1780 nM
- GI50 [2]: 2480 nM
- GI50 (KB): 2460 nM
- GI50 (COLO 205): 25600 nM
- GI50 (SiHa): 2300 nM
- GI50 (PC-3): 2.4 µM
- GI50 (A2780): 2010 nM

- ΔTm (DNA [3]): 0.5 °C
- ΔTm (DNA [4]): 0.7 °C
Structure (SMILES): COc1cc2c(cc1OCCCCSc1nnc3n1S(=O)(=O)c1ccccc1N3C)N=C[C@@H]1CCCN1C2=O
- GI50 (A549): 2280 nM
- GI50 (ZR-75-1): 25.9 µM
- GI50 (MCF7): 2290 nM
- GI50 [1]: 26600 nM
- GI50 [2]: 2290 nM
- GI50 (KB): 26400 nM
- GI50 (COLO 205): 2110 nM
- GI50 (SiHa): 27000 nM
- GI50 (PC-3): 25.5 µM
- GI50 (A2780): 2170 nM

From ChEMBL document CHEMBL1156549, “Synthesis, DNA-binding ability and evaluation of antitumour activity of triazolo[1,2,4]benzothiadiazine linked pyrrolo[2,1-c][1,4]benzodiazepine conjugates” (2008)
